Source: PubChem BioAssay
Active and inactive are the calls of the source.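 Rule for the calls, unless noted: active = fluorescence slope higher than the sample average by over 3 SD (cut at about -0.22 in these data, passing the limit was not always enough); inactive = the rest.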

Legend:
[1] = inhibitors of TNFa-induced NFkB p65 translocation, primary screen, imaging, HUVEC, MLSMR starter and 10KST1 sets (AID 438;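 active = inhibition above 20% together with a positive visual image hit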;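 note: compound added about 3h40 before a 20 min TNFalpha stimulation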;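 for inhibition: signal is the nuclear over cytoplasmic p65 intensity ratio per well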); settings: HUVEC TNFa-induced p65 nuclear translocation; cell count: measured here: nuclei count (cytotoxicity indicator), at 2.08 µM; inhibition: at 2 µM, stronger effect = higher value, 0% TNFa-plus-vehicle, 100% no-TNFa wells
[2] = endothelial E-selectin expression blockers – imaging, HUVEC, immunofluorescence, MLSMR starter and 10KST1 sets, primary screen (AID 487;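 active = visually confirmed hit in the image check and inhibition above 20%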;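 for inhibition: signal is fraction of cell area covered by stained E-selectin grains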;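 for nuclei count: 100% = median nuclei count of all wells on the same plate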); settings: HUVEC TNFalpha-induced E-selectin immunofluorescence imaging, at 2 µM; inhibition: stronger effect = higher value; nuclei count: measured here: cell number, toxicity
[3] = Primary imaging screen for DUSP6 inhibitors that restore phospho-Erk in transfected HeLa cells, chemical complementation (AID 609;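 active = compounds giving at least 50% inhibition in the cell-based MKP-3 phosphatase rescue imaging test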;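 for inhibition: phospho-Erk level distribution per well compared with pooled transfected vehicle control wells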); settings: HeLa MKP-3 transfected, phospho-Erk imaging KS statistic, at 10 µM, cells stimulated with TPA for 15 min
[4] = target: Dual specificity protein phosphatase 6 (Homo sapiens) (UniProt Q16828); assay: as above; settings: HeLa MKP-3 transfected, phospho-Erk imaging KS statistic; at 10 µM; stronger effect = higher value; cells stimulated with TPA for 15 min
Chain of Dual specificity protein phosphatase 6 (Homo sapiens) (Q16828 whole entry, looked up): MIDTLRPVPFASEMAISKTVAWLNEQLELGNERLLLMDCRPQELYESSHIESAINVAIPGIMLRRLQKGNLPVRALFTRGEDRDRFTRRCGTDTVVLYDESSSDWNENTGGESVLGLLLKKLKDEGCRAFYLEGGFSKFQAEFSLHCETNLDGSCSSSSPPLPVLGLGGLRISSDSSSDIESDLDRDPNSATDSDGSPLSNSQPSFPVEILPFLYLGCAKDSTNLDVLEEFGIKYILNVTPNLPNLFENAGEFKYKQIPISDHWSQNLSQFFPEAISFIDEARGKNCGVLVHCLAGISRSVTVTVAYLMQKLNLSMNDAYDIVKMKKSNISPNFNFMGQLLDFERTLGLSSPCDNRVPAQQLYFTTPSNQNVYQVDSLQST

[5] = target: Voltage-gated potassium channel subunit beta-2 (Rattus norvegicus) (UniProt P62483); assay: inhibitors of rat Kvbeta2 reductase activity – biochemical, NADPH fluorescence, primary screen (AID 622); settings: recombinant KvBeta, 4-cyanobenzaldehyde reduction, at 10 µM, stronger effect = higher value;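 note: slope of raw intensity against log time taken from 70 to 1610 s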
Chain of Voltage-gated potassium channel subunit beta-2 (Rattus norvegicus) (P62483 whole entry, looked up): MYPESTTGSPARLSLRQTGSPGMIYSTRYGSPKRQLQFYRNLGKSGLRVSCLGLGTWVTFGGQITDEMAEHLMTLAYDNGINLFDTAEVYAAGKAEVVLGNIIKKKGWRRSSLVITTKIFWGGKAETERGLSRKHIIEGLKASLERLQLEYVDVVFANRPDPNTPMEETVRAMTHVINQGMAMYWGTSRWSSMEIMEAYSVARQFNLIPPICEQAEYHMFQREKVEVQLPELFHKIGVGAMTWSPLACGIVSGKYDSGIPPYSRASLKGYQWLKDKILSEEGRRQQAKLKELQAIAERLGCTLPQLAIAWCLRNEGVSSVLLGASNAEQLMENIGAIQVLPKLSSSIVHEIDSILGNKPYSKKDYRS

[6] = target: Voltage-gated potassium channel subunit beta-2 (Rattus norvegicus) (UniProt P62483); assay: enhancers of rat Kvbeta2 NADPH turnover – biochemical, NADPH fluorescence, primary screen (AID 623;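 active = NADPH fluorescence slope more negative than the mean of all samples by about 3 SD, 99.7% confidence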;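 note: fluorescence intensity change per second fitted from 20 to 320 s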); settings: Recombinant KvBeta, NADPH fluorescence decrease slope, 10 min; at 10 µM; stronger effect = lower value
[7] = target: Alpha-2C adrenergic receptor (Homo sapiens) (UniProt P18825); assay: compounds altering alpha2C-coupled GIRK flux – cell-based, HEK293 alpha2C/GIRK1/2, thallium flux, primary screen (AID 624;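 active = fluorescence slope after compound addition differing from the mean of all screened samples at 99.7% confidence, in either direction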;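 note: slope of fluorescence ratio to pre-addition baseline per second over 15 to 24 s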); settings: thallium flux BTC fluorescence, at 10 µM, actives lie on both sides
Chain of Alpha-2C adrenergic receptor (Homo sapiens) (P18825 whole entry, looked up): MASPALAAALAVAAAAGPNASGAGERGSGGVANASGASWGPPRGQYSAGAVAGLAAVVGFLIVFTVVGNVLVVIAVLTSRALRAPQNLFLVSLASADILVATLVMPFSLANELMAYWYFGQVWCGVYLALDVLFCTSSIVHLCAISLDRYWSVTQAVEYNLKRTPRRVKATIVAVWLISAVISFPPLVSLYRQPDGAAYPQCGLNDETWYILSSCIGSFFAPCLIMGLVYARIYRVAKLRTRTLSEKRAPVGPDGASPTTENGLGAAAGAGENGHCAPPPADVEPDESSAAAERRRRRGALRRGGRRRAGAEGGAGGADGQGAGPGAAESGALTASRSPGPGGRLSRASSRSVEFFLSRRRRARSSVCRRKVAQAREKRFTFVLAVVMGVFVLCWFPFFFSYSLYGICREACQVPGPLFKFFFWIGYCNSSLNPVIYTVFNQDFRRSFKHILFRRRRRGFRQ

[8] = inhibitors of larval lipid processing in zebrafish, primary screen, whole organism, PED6 fluorescence, gall bladder and intestine (AID 686;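 active = a full or partial loss of lipid-probe fluorescence in the fish gall bladder, intestine or both, judged by eye; inactive = no fluorescence loss, or compound toxic to the fish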;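 note: larvae 5 to 7 days old with five fish per well; signal comes from phospholipase A2 cleavage of quenched PED6 carried via bile; overnight exposure to compound and PED6 before scoring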); settings: Zebrafish larvae PED6 lipid processing, fluorescence scoring; screened at 20 µM (by protocol)
Outline: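 system = live zebrafish larvae aged 5-7 days, whole organism | probe or stimulus = ingested quenched lipid PED6 at 100 nM | doses = 20 µM single dose | timing = overnight exposure | detection = fluorescence microscopy with visual scoring of gall bladder and intestine | read-out = visual per-well fluorescence inhibition score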

[9] = loss of swimming-algae plug formation – whole organism, Chlamydomonas reinhardtii, WT vs cilia-less mutant, absorbance, 96-well, primary screen (AID 463189;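 active = inhibition at or above 50% relative to wild type and mutant plate controls; inactive = inhibition below 50%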;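 note: 0% = wild type cc124 cells in DMSO and 100% = ciliumless bld1 mutant cells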); settings: Chlamydomonas reinhardtii gravitaxis, OD600 absorbance, 2 days; at 10 µM; stronger effect = higher value
[10] = measured here: cell density z-score
[11] = measured here: nuclear c-Myc green intensity z-score
[12] = measured here: nuclear pErk red intensity z-score, stronger effect = higher value

Row | Structure (SMILES) | cell count [1] | inhibition [1] | inhibition [2] | nuclei count [2] [%] | z-score [3, 10] | z-score [3, 11] | z-score [3, 12] | inhibition [4] | fluorescence slope [5] | NADPH fluorescence slope [6] | slope [7] | outcome [8] | inhibition [9]
1 | CCCSc1nc(N2CCCC2)c2c(c1C#N)CC(C)(C)OC2 | 521 | -7.7% (inactive) | -153% (inactive) | 173 | 1.7 | -1.87 | -0.14 | 36.9% (inactive) | -0.322 (inactive) | 4.6e-06 (inactive) | 0.00655 (inactive) | inactive | 9.15% (inactive)
2 | Cc1nnc(C)n1/N=C/c1cccn1C | 300 | -9.7% (inactive) | -14.9% (inactive) | 136 | -0.977 | 2.09 | -1.42 | 3.5% (inactive) | -0.412 (inactive) | -0.00014 (inactive) | 0.00647 (inactive) | inactive | -5.16% (inactive)
3 | Cc1cc(C)c2nc(SCCC#N)nc(C)c2c1 | 635 | -4.4% (inactive) | 9.3% (inactive) | 157 | 0.288 | -0.415 | 1 | -2.91% (inactive) | -0.508 (inactive) | -6.6e-05 (inactive) | 0.00476 (inactive) | inactive | 4.11% (inactive)
4 | CCOC(=O)CSc1nc(NC#N)nc(N(CC)CC)n1 | 650 | -7.6% (inactive) | -42.9% (inactive) | 165 | -0.121 | -0.374 | -1.34 | 13.2% (inactive) | -0.51 (inactive) | -9.5e-05 (inactive) | 0.0053 (inactive) | inactive | -12.7% (inactive)
5 | COc1ccc(Nc2oc(-c3cccs3)nc2C#N)cc1 | 383 | 2.9% (inactive) | -134% (inactive) | 142 | 1.97 | -0.949 | -1.32 | 15% (inactive) | -0.352 (inactive) | -1.7e-05 (inactive) | 0.00524 (inactive) | inactive | 16% (inactive)
6 | CCOC(=O)c1cc(C)n(Cc2cccc(OC)c2OC)c1C | 502 | -9.3% (inactive) | -39.9% (inactive) | 122 | 1.01 | 0.196 | 0.00488 | 17% (inactive) | -0.496 (inactive) | -9.4e-05 (inactive) | 0.00511 (inactive) | inactive | 26.9% (inactive)
7 | O=S1(=O)C[C@@H](N2CCOCC2)[C@H](N2CCOCC2)C1 | 513 | 3.1% (inactive) | -110% (inactive) | 133 | -0.578 | 0.935 | 0.179 | -3.5% (inactive) | -0.462 (inactive) | -7.3e-05 (inactive) | 0.00558 (inactive) | inactive | 3.28% (inactive)
8 | CCCOc1cccc(C2C(C(=O)c3ccc(C)o3)=C(O)C(=O)N2CCCN(C)C)c1 (stereo unspecified) | 432 | 3.5% (inactive) | 48.5% (inactive) | 77.5 | -0.596 | -1.82 | 0.0129 | -11.9% (inactive) | -0.45 (inactive) | -9.1e-06 (inactive) | 0.00522 (inactive) | inactive | -2.38% (inactive)
9 | CC(C)C1Cc2c(sc3c2c(=O)n(-c2ccccc2)c2nncn32)CO1 (stereo unspecified) | 603 | -21.3% (inactive) | -90.9% (inactive) | 179 | -0.575 | -0.884 | 1.06 | 3.56% (inactive) | -0.379 (inactive) | -5.4e-05 (inactive) | 0.00589 (inactive) | inactive | -0.205% (inactive)
10 | CCOC(=O)c1[nH]c2cc3c(cc2c1NC(=O)CN1CCC(C)CC1)OCO3 | 554 | -1.1% (inactive) | -6.5% (inactive) | 155 | -0.767 | 1.52 | -0.0577 | 1.6e-07% (inactive) | -0.27 (inactive) | 6.7e-06 (inactive) | 0.00467 (inactive) | inactive | -6.78% (inactive)
11 | COc1ccc(C2CC(C(F)(F)F)n3ncc(C(=O)Nc4cccc(O)c4)c3N2)cc1OC (stereo unspecified) | 494 | -6.1% (inactive) | -14.4% (inactive) | 119 | -0.0495 | 0.084 | -0.887 | 1.75% (inactive) | -0.483 (inactive) | -0.00017 (inactive) | 0.0043 (inactive) | active; weak signal in gallbladder and intestine | -4.48% (inactive)
12 | CCCCOc1ccc(CN(C)c2ncnc(N)n2)cc1 | 657 | -1.7% (inactive) | -51.5% (inactive) | 180 | -0.491 | 0.207 | -0.506 | 5.57% (inactive) | -0.503 (inactive) | -0.00011 (inactive) | 0.00652 (inactive) | inactive | 29.8% (inactive)
